Test results as given in ChEMBL document CHEMBL1147785, “Novel peptidomimetic cysteine protease inhibitors as potential antimalarial agents” (J Med Chem, 2006).
The source made the active and inactive calls. The calls are words filed in the database; no cut-off is given here.

Biological target: T1, Caspase-6 (Homo sapiens) (UniProt P55212)
T1 sequence (whole entry): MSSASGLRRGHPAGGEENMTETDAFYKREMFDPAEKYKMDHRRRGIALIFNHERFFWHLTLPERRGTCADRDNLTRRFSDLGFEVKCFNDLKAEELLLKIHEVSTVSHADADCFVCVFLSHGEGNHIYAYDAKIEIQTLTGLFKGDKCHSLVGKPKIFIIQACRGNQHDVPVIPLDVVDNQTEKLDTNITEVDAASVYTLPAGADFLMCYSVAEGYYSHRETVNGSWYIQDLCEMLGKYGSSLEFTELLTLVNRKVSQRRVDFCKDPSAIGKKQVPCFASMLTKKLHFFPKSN
Assay: Inhibition of human recombinant caspase6 upto 50 uM

Question: For `COc1ccc(NC(=O)OC[C@H]2N=C(c3ccccc3)c3ccccc3N(CC(=O)N[C@H]3CC(=O)OC3O)C2=O)cc1` (some centres undefined), which Activity is on record?
Answer: inactive

Question: With `O=C(CN1C(=O)[C@@H](COC(=O)Nc2ccc(F)cc2F)N=C(c2ccccc2)c2ccccc21)N[C@H]1CC(=O)OC1O` (some centres undefined) as the molecule, how does the Activity read?
Answer: inactive

Question: How did the Activity turn out when `Cc1cc(Cl)ccc1NC(=O)OC[C@H]1N=C(c2ccccc2)c2ccccc2N(CC(=O)N[C@H]2CC(=O)OC2O)C1=O` (some centres undefined) was run?
Answer: inactive

Biological target: T2, Falcipain 2 (Plasmodium falciparum, UniProt Q9N6S8)
T2 sequence (Q9N6S8 whole entry): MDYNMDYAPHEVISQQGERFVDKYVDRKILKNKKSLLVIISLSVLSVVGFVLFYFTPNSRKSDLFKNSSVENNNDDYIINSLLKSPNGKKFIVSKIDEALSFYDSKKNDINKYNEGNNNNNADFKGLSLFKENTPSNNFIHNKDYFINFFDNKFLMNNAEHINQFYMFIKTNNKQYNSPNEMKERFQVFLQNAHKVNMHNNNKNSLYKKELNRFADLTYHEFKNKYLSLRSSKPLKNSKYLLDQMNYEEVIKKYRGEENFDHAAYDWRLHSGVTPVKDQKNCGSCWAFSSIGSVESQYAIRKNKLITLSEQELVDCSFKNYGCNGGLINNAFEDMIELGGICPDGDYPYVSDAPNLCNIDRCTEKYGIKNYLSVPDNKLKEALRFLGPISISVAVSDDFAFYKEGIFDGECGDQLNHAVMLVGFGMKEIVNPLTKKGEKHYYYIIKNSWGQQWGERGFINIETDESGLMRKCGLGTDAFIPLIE
Assay: Inhibition of Plasmodium falciparum recombinant FP2A fused with maltose binding protein
Method in brief: (§1)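 Recombinant enzyme expressed in E. coli as a maltose binding protein fusion. Fluorescence assay using the fluorogenic substrate Z-Leu-Arg-AMC, with inhibitor at various concentrations. Hydrolysis rate was compared with DMSO-only negative controls and with positive controls containing a standard papain-family cysteine protease aldehyde inhibitor. Results are given as IC50.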

Question: With `COc1ccc(NC(=O)OC[C@H]2N=C(c3ccccc3)c3ccccc3N(CC(=O)N[C@H]3CC(=O)OC3O)C2=O)cc1` (some centres undefined) as the molecule, how does the IC50 read?
Answer: 8.79 µM

Question: `O=C(CN1C(=O)[C@@H](COC(=O)Nc2ccc(F)cc2F)N=C(c2ccccc2)c2ccccc21)N[C@H]1CC(=O)OC1O` (some centres undefined) was tested. Which IC50 did it give?
Answer: 13.5 µM

Question: `Cc1cc(Cl)ccc1NC(=O)OC[C@H]1N=C(c2ccccc2)c2ccccc2N(CC(=O)N[C@H]2CC(=O)OC2O)C1=O` (some centres undefined) was tested. Which IC50 did it give?
Answer: 8.25 µM

Biological target: T3, Falcipain 2B (Plasmodium falciparum, UniProt Q3HTL5)
T3 sequence (Q3HTL5 whole entry): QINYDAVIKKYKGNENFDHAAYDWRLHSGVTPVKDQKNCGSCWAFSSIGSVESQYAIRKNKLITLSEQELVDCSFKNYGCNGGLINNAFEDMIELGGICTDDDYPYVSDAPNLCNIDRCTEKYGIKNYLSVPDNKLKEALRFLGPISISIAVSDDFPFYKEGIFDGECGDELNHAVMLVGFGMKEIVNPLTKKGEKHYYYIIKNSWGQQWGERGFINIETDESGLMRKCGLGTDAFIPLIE
Assay: Inhibition of Plasmodium falciparum recombinant FP2B fused with maltose binding protein
Method in brief: as §1

Question: `COc1ccc(NC(=O)OC[C@H]2N=C(c3ccccc3)c3ccccc3N(CC(=O)N[C@H]3CC(=O)OC3O)C2=O)cc1` (some centres undefined) was tested. Which IC50 did it give?
Answer: 14 µM

Question: For `O=C(CN1C(=O)[C@@H](COC(=O)Nc2ccc(F)cc2F)N=C(c2ccccc2)c2ccccc21)N[C@H]1CC(=O)OC1O` (some centres undefined), which IC50 is on record?
Answer: 14.7 µM

Question: Which IC50 does the source give for `Cc1cc(Cl)ccc1NC(=O)OC[C@H]1N=C(c2ccccc2)c2ccccc2N(CC(=O)N[C@H]2CC(=O)OC2O)C1=O` (some centres undefined) here?
Answer: 11.2 µM

Biological target: T4, Caspase-1 (Homo sapiens) (UniProt P29466)
T4 sequence (whole entry): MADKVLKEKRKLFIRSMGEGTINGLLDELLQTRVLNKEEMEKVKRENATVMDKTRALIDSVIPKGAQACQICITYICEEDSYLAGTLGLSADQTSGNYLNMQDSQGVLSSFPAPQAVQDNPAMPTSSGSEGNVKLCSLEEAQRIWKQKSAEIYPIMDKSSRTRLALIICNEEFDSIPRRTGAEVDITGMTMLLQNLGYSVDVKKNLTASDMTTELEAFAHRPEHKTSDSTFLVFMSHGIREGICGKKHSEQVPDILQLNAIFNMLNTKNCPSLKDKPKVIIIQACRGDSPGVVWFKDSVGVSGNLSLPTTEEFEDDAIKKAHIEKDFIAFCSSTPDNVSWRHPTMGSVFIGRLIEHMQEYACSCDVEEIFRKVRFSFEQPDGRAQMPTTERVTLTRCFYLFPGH
Assay: Inhibition of human recombinant caspase1 upto 50 uM

Question: Which Activity does the source give for `COc1ccc(NC(=O)OC[C@H]2N=C(c3ccccc3)c3ccccc3N(CC(=O)N[C@H]3CC(=O)OC3O)C2=O)cc1` (some centres undefined) here?
Answer: inactive

Question: How did the Activity turn out when `O=C(CN1C(=O)[C@@H](COC(=O)Nc2ccc(F)cc2F)N=C(c2ccccc2)c2ccccc21)N[C@H]1CC(=O)OC1O` (some centres undefined) was run?
Answer: inactive

Question: With `Cc1cc(Cl)ccc1NC(=O)OC[C@H]1N=C(c2ccccc2)c2ccccc2N(CC(=O)N[C@H]2CC(=O)OC2O)C1=O` (some centres undefined) as the molecule, how does the Activity read?
Answer: inactive

Biological target: T5, Caspase-4 (Homo sapiens) (UniProt P49662)
T5 sequence (whole entry): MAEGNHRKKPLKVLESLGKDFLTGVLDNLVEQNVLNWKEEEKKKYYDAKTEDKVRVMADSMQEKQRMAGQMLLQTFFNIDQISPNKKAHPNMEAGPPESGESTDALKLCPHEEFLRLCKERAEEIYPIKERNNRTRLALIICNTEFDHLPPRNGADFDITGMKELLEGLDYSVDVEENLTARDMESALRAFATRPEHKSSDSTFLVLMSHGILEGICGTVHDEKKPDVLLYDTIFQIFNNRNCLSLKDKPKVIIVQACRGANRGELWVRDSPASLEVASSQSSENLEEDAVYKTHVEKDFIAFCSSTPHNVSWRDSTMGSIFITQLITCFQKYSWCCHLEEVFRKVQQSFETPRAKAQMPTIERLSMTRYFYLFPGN
Assay: Inhibition of human recombinant caspase4 upto 50 uM

Question: With `COc1ccc(NC(=O)OC[C@H]2N=C(c3ccccc3)c3ccccc3N(CC(=O)N[C@H]3CC(=O)OC3O)C2=O)cc1` (some centres undefined) as the molecule, how does the Activity read?
Answer: inactive

Question: `O=C(CN1C(=O)[C@@H](COC(=O)Nc2ccc(F)cc2F)N=C(c2ccccc2)c2ccccc21)N[C@H]1CC(=O)OC1O` (some centres undefined) was tested. Which Activity did it give?
Answer: inactive

Question: `Cc1cc(Cl)ccc1NC(=O)OC[C@H]1N=C(c2ccccc2)c2ccccc2N(CC(=O)N[C@H]2CC(=O)OC2O)C1=O` (some centres undefined) was tested. Which Activity did it give?
Answer: inactive

Biological target: T6, Caspase-5 (Homo sapiens) (UniProt P51878)
T6 sequence (whole entry): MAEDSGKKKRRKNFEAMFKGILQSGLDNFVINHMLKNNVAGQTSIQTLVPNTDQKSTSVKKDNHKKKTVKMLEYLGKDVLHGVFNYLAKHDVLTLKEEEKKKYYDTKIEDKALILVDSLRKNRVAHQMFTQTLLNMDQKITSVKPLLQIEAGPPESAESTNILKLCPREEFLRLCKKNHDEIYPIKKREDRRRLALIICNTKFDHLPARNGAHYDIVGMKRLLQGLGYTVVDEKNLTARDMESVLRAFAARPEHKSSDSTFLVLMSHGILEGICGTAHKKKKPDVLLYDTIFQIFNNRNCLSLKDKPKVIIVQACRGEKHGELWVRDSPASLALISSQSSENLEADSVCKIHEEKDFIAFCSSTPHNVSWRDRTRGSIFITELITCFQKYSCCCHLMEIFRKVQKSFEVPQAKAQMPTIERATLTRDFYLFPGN
Assay: Inhibition of human recombinant caspase5 upto 50 uM

Question: Which Activity does the source give for `COc1ccc(NC(=O)OC[C@H]2N=C(c3ccccc3)c3ccccc3N(CC(=O)N[C@H]3CC(=O)OC3O)C2=O)cc1` (some centres undefined) here?
Answer: inactive

Question: Which Activity does the source give for `O=C(CN1C(=O)[C@@H](COC(=O)Nc2ccc(F)cc2F)N=C(c2ccccc2)c2ccccc21)N[C@H]1CC(=O)OC1O` (some centres undefined) here?
Answer: inactive

Question: How did the Activity turn out when `Cc1cc(Cl)ccc1NC(=O)OC[C@H]1N=C(c2ccccc2)c2ccccc2N(CC(=O)N[C@H]2CC(=O)OC2O)C1=O` (some centres undefined) was run?
Answer: inactive

Biological target: T7, Caspase-7 (Homo sapiens) (UniProt P55210)
T7 sequence (whole entry): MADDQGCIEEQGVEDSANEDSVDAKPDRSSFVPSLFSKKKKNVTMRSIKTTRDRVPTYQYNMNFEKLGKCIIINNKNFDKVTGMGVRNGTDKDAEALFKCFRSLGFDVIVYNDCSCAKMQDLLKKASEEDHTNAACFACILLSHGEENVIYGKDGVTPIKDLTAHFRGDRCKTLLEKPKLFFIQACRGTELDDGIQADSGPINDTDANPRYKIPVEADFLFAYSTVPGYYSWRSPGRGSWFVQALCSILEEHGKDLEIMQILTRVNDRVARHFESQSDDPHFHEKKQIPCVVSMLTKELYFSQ
Assay: Inhibition of human recombinant caspase7 upto 50 uM

Question: How did the Activity turn out when `COc1ccc(NC(=O)OC[C@H]2N=C(c3ccccc3)c3ccccc3N(CC(=O)N[C@H]3CC(=O)OC3O)C2=O)cc1` (some centres undefined) was run?
Answer: inactive

Question: How did the Activity turn out when `O=C(CN1C(=O)[C@@H](COC(=O)Nc2ccc(F)cc2F)N=C(c2ccccc2)c2ccccc21)N[C@H]1CC(=O)OC1O` (some centres undefined) was run?
Answer: inactive

Question: `Cc1cc(Cl)ccc1NC(=O)OC[C@H]1N=C(c2ccccc2)c2ccccc2N(CC(=O)N[C@H]2CC(=O)OC2O)C1=O` (some centres undefined) was tested. Which Activity did it give?
Answer: inactive

Biological target: Caspase-8 (Homo sapiens) (UniProt Q14790)
Sequence (Q14790 217-374 limits assumed): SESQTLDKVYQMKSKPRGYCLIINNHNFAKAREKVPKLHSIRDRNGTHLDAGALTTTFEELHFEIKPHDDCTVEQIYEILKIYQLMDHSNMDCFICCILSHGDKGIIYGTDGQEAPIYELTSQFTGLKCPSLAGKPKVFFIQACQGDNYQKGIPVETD
Sequence (Q14790 385-479 limits assumed): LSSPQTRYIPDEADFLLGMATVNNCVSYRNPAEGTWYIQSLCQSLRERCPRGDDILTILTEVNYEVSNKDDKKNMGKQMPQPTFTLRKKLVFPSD
Assay: Inhibition of human recombinant caspase8 upto 50 uM

Question: With `COc1ccc(NC(=O)OC[C@H]2N=C(c3ccccc3)c3ccccc3N(CC(=O)N[C@H]3CC(=O)OC3O)C2=O)cc1` (some centres undefined) as the molecule, how does the Activity read?
Answer: inactive

Question: With `O=C(CN1C(=O)[C@@H](COC(=O)Nc2ccc(F)cc2F)N=C(c2ccccc2)c2ccccc21)N[C@H]1CC(=O)OC1O` (some centres undefined) as the molecule, how does the Activity read?
Answer: inactive

Question: For `Cc1cc(Cl)ccc1NC(=O)OC[C@H]1N=C(c2ccccc2)c2ccccc2N(CC(=O)N[C@H]2CC(=O)OC2O)C1=O` (some centres undefined), which Activity is on record?
Answer: inactive
